Measurements reported in ChEMBL document CHEMBL3872208, “Synthesis and pharmacological characterization of novel N-(trans-4-(2-(4-(benzo[d]isothiazol-3-yl)piperazin-1-yl)ethyl)cyclohexyl)amides as potential multireceptor atypical antipsychotics” (Eur J Med Chem, 2016).
Calls of active or inactive are those of the source. No cut-off for these calls is given here.

Legend:
CHO = assay: Selectivity ratio of Ki for displacement of [3H]spiperone from recombinant human D2L receptor expressed in CHO cell membranes to Ki for displacement of [3H]methyl-spiperone from recombinant human D3 receptor expressed in CHO cell membranes
Method in brief: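 D2L binding: CHO membranes (16 µg protein) with 0.3 nM [3H]methyl-spiperone in 50 mM Tris-HCl pH 7.4, 120 mM NaCl, 10 mM MgCl2, 1 mM EDTA, with butaclamol for nonspecific binding. D3 binding: membranes (8 µg) with 0.3 nM [3H]methyl-spiperone in the same Tris buffer with 5 mM KCl, 5 mM MgCl2, 5 mM EDTA, with (+)butaclamol for nonspecific binding. Both run 60 min at 22 °C, then GF/B filtration. Ki by Cheng–Prusoff; ratio is D2 Ki/D3 Ki.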

D(2) dopamine receptor = D(2) dopamine receptor (Homo sapiens, UniProt P14416); assay: Displacement of [3H]spiperone from recombinant human D2L receptor expressed in CHO cell membranes after 60 mins by scintillation counting method
D(3) dopamine receptor = D(3) dopamine receptor (Homo sapiens, UniProt P35462); assay: Displacement of [3H]methyl-spiperone from recombinant human D3 receptor expressed in CHO cell membranes after 60 mins by scintillation counting method
[1] = target: T1, 5-hydroxytryptamine receptor 1A (Homo sapiens, UniProt P08908); assay: Displacement of [3H]8-OH-DPAT from recombinant human 5-HT1A receptor expressed in HEK293 cell membranes after 60 mins by scintillation counting method
T1 sequence (P08908 whole entry): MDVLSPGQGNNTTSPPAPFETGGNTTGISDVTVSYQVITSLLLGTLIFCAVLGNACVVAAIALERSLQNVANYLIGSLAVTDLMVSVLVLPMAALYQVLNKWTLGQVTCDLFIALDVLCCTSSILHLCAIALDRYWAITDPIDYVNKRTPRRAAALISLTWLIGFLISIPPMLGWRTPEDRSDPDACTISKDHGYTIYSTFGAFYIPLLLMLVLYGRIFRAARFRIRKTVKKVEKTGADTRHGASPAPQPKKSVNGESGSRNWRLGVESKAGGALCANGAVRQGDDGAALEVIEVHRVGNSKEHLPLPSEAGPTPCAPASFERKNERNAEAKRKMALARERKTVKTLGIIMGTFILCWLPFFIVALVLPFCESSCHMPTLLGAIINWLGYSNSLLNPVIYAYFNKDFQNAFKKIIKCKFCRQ

[2] = target: T2, 5-hydroxytryptamine receptor 2A (Homo sapiens, UniProt P28223); assay: Displacement of [3H]ketanserin from recombinant human 5-HT2A receptor expressed in HEK293 cell membranes after 60 mins by scintillation counting method
Rattus norvegicus [3] = assay: Antipsychotic activity in Sprague-Dawley rat assessed as inhibition of conditioned avoidance behavior at 1.0 to 2.0 mg/kg, ip administered as single dose measured after 1 hr; type: functional, organism-based
Method in brief: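 Male SD rats (150–180 g, 6 per group) trained in automated shuttle-boxes; only rats exceeding 80% avoidance were used. Single i.p. dose of 1.0 or 2.0 mg/kg given 1 h before a 20-trial session. Read-out is percentage of avoidance (mean ± SEM, n = 6), compared with the vehicle group.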

Rattus norvegicus [4] = assay: Toxicity in Sprague-Dawley rat assessed as cataleptogenic effect by measuring time spent in cataleptic position at 1 to 10 mg/kg, po measured after 0.5 to 2 hrs; type: organism-based; settings: in vivo
Method in brief: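 Male SD rats (180–250 g, n = 7) dosed orally at 1.0, 3.0 or 10.0 mg/kg. Forepaws placed on a bar 0.9 cm in diameter, 11 cm high, at 30, 60 and 120 min after dosing. Time held is expressed as a percentage of the 60 s maximum (mean ± SEM).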

[5] = target: T3, 5-hydroxytryptamine receptor 1A (Homo sapiens) (UniProt P08908); settings: CHO-K1, 10 uM
T3 sequence (whole entry): T1 sequence (P08908 whole entry)

[6] = target: T2, 5-hydroxytryptamine receptor 2A; settings: CHO-K1, 10 uM

T2 sequence (P28223 whole entry): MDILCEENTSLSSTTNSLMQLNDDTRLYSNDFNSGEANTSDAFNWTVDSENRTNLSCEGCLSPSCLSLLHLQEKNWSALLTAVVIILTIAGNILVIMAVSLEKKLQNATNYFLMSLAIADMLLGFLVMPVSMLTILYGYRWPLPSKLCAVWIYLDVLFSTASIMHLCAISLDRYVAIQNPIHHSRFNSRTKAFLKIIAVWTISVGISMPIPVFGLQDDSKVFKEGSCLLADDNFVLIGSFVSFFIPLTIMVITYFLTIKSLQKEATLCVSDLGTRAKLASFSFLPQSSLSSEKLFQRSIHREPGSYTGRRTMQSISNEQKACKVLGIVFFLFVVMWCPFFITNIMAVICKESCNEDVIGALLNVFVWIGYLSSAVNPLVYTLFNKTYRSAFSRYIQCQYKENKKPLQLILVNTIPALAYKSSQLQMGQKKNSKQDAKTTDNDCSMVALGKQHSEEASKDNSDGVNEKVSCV
Sequence of D(3) dopamine receptor (P35462 whole entry): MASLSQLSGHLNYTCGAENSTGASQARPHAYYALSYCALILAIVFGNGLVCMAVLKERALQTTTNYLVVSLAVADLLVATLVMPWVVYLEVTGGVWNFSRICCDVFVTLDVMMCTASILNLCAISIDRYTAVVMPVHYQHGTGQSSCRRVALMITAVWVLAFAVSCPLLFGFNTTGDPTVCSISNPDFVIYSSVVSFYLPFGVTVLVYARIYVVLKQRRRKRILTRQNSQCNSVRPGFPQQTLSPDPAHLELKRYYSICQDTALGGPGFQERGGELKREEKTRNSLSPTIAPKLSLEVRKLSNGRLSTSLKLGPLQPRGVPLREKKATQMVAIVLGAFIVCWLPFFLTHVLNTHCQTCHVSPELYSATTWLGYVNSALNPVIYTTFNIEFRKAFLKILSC
Sequence of D(2) dopamine receptor (P14416 whole entry): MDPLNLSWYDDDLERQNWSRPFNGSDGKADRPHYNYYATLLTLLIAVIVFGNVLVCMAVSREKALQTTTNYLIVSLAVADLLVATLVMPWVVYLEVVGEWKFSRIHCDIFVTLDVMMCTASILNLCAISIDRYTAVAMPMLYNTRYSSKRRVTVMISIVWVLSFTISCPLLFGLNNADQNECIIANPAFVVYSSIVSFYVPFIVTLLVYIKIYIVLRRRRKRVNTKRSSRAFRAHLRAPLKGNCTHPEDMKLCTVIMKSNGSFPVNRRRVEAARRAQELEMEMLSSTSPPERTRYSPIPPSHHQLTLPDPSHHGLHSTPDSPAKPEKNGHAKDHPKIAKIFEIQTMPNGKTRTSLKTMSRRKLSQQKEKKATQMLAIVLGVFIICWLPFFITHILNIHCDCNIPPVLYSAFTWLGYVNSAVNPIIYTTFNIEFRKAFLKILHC

SMILES | Ki (D(2) dopamine receptor) [nM] | Ki (D(3) dopamine receptor) [nM] | Ki [1] [nM] | Ki [2] [nM] | inhibition [5] [%] | inhibition [6] [%] | Ratio Ki (CHO) | inhibition (Rattus norvegicus [3]) | Activity (Rattus norvegicus [4])
O=C(Nc1cccnc1)N[C@H]1CC[C@H](CCN2CCN(c3nsc4ccccc34)CC2)CC1 | 0.51 | 0.055 | 12 | 0.14 | – | – | 9.27 | – | –
CCOC(=O)N[C@H]1CC[C@@H](CCN2CCN(c3nsc4ccccc34)CC2)CC1 | 4 | 2 | 0.57 | 0.18 | – | – | 2 | – | –
Cc1ccc(S(=O)(=O)N[C@H]2CC[C@H](CCN3CCN(c4nsc5ccccc45)CC3)CC2)cc1 | 0.42 | 0.062 | 3.9 | 0.26 | – | – | 6.77 | – | –
O=C(N[C@H]1CC[C@@H](CCN2CCN(c3nsc4ccccc34)CC2)CC1)c1ccco1 | 6.3 | 2.3 | 2.2 | 0.19 | – | – | 2.74 | – | –
O=C(N[C@H]1CC[C@H](CCN2CCN(c3nsc4ccccc34)CC2)CC1)c1cccs1 | 0.19 | 0.056 | 1.1 | 0.15 | – | – | 3.4 | – | –
O=C(N[C@H]1CC[C@H](CCN2CCN(c3nsc4ccccc34)CC2)CC1)c1cccnc1 | 0.85 | 0.09 | 2.1 | 0.29 | – | – | 9.44 | – | –
O=C(N[C@H]1CC[C@H](CCN2CCN(c3nsc4cc([N+](=O)[O-])ccc34)CC2)CC1)c1ccco1 | 26 | 0.24 | 39 | 1.8 | – | – | 108 | – | –
O=S(=O)(N[C@H]1CC[C@H](CCN2CCN(c3nsc4ccccc34)CC2)CC1)c1cccnc1 | 0.35 | 0.058 | 11 | 8.1 | – | – | 6.03 | – | –
O=C(NCc1ccccc1)N[C@H]1CC[C@H](CCN2CCN(c3nsc4ccccc34)CC2)CC1 | 1.4 | 0.18 | 5.3 | 0.91 | – | – | 7.78 | – | –
CN([C@H]1CC[C@H](CCN2CCN(c3nsc4ccccc34)CC2)CC1)S(=O)(=O)c1cccs1 | 0.3 | 0.046 | 2.9 | 1.2 | – | – | 6.52 | – | –
O=C(N[C@H]1CC[C@H](CCN2CCN(c3nsc4ccccc34)CC2)CC1)c1ccccc1 | 0.33 | 0.047 | 1.7 | 0.24 | – | – | 7.02 | – | –
Cc1nc2n(c(=O)c1CCN1CCC(c3noc4cc(F)ccc34)CC1)CCCC2 [RISPERIDONE] | – | – | – | – | – | – | – | – | Non-Toxic
O=C(N[C@H]1CC[C@H](CCN2CCN(c3nsc4ccccc34)CC2)CC1)C1CCCCC1 | 0.94 | 0.19 | 5.6 | 0.36 | – | – | 4.95 | – | –
CCC(=O)N[C@H]1CC[C@H](CCN2CCN(c3nsc4ccccc34)CC2)CC1 | 18 | 0.052 | 1.5 | 1.1 | – | – | 346 | – | –
N[C@H]1CC[C@H](CCN2CCN(c3nsc4ccccc34)CC2)CC1 | 4.6 | 9.6 | 7.2 | 0.21 | – | – | 0.48 | – | –
Nc1ccc2c(N3CCN(CC[C@H]4CC[C@H](NC(=O)c5ccco5)CC4)CC3)nsc2c1 | 14 | 1.1 | 33 | 4.3 | – | – | 12.7 | – | –
CN(C(=O)N[C@H]1CC[C@H](CCN2CCN(c3nsc4ccccc34)CC2)CC1)c1ccccc1 | – | 1.2 | 5.2 | – | – | – | – | – | –
CSc1ccc2c(c1)C(N1CCN(C)CC1)Cc1ccccc1S2 (centres undefined) | – | – | – | – | 108 | 100 | – | – | –
CCCC(=O)N[C@H]1CC[C@H](CCN2CCN(c3nsc4ccccc34)CC2)CC1 | 2.8 | 0.14 | 2.1 | 0.87 | – | – | 20 | – | –
O=C(NC[C@H]1CC[C@H](CN2CCN(c3nsc4ccccc34)CC2)CC1)c1ccco1 | 8.9 | 1 | 5.3 | 16 | – | – | 8.9 | – | –
O=C(N[C@H]1CC[C@H](CCN2CCN(c3nsc4ccccc34)CC2)CC1)N1CCOCC1 | 2.2 | 1.6 | 15 | 3.2 | – | – | 1.38 | – | –
COCC(=O)N[C@H]1CC[C@H](CCN2CCN(c3nsc4ccccc34)CC2)CC1 | 9.6 | 0.31 | 3 | 0.24 | – | – | 31 | – | –
CC(C)N(C(=O)N[C@H]1CC[C@H](CCN2CCN(c3nsc4ccccc34)CC2)CC1)C(C)C | 0.72 | 1.4 | 2.3 | 0.38 | – | – | 0.51 | – | –
O=C(N[C@H]1CC[C@H](CCN2CCN(c3nsc4ccccc34)CC2)CC1)c1ccc[nH]1 | – | – | – | – | – | – | 0.68 | – | –

Second part, led by results:

Ki (D(2) dopamine receptor) [nM] | Ki (D(3) dopamine receptor) [nM] | Ki [1] [nM] | Ki [2] [nM] | inhibition [5] [%] | inhibition [6] [%] | SMILES | Ratio Ki (CHO) | inhibition (Rattus norvegicus [3]) | Activity (Rattus norvegicus [4])
15 | 7.3 | 0.72 | 2.2 | – | – | O=C(c1ccco1)N1CCC(CCN2CCN(c3nsc4ccccc34)CC2)CC1 | 2.2 | – | –
0.85 | 0.21 | 0.92 | 0.35 | – | – | O=C(N[C@H]1CC[C@H](CCN2CCN(c3nsc4ccccc34)CC2)CC1)C1CC1 | 4.05 | – | –
0.51 | 0.78 | 1.4 | 0.5 | – | – | CCN(C)C(=O)N[C@H]1CC[C@H](CCN2CCN(c3nsc4ccccc34)CC2)CC1 | 0.65 | – | –
1.9 | 0.22 | 1.1 | 0.34 | – | – | CCCS(=O)(=O)N[C@H]1CC[C@H](CCN2CCN(c3nsc4ccccc34)CC2)CC1 | 8.64 | – | –
25 | 0.16 | 0.69 | 5.8 | – | – | CC(=O)N[C@H]1CC[C@H](CCN2CCN(c3nsc4ccccc34)CC2)CC1 | 156 | – | –
10 | 8.7 | 1.3 | 3.3 | – | – | CCOC(=O)N1CCC(CCN2CCN(c3nsc4ccccc34)CC2)CC1 | 1.15 | – | –
– | – | 1.1 | – | – | – | O=S(=O)(N[C@H]1CC[C@H](CCN2CCN(c3nsc4ccccc34)CC2)CC1)c1cccs1 | – | Active | –
8.9 | 0.095 | 1.3 | 0.28 | – | – | CS(=O)(=O)N[C@H]1CC[C@H](CCN2CCN(c3nsc4ccccc34)CC2)CC1 | 93.7 | – | –
0.63 | 0.043 | 1.4 | 0.21 | – | – | O=C(Nc1ccccc1)N[C@H]1CC[C@H](CCN2CCN(c3nsc4ccccc34)CC2)CC1 | 14.7 | Active | –
1.7 | 0.27 | 1.1 | 0.63 | – | – | O=C(N[C@H]1CC[C@H](CCN2CCN(c3nsc4ccccc34)CC2)CC1)C(F)(F)F | 6.3 | – | –
0.53 | 0.4 | 1.2 | 0.6 | – | – | CN(C)C(=O)N[C@H]1CC[C@H](CCN2CCN(c3nsc4ccccc34)CC2)CC1 | 1.33 | – | –
